Assay results: ChEMBL document CHEMBL5335768, “Expanding the knowledge around antitubercular 5-(2-aminothiazol-4-yl)isoxazole-3-carboxamides: Hit-to-lead optimization and release of a novel antitubercular chemotype via scaffold derivatization” (Eur J Med Chem, 2023)
≈ marks a conversion by molar mass, not a printed value. Calls of active or inactive are those of the source. The rule behind the calls is not given here.

Experiments:
[1] = tested on: Mycobacterium tuberculosis; experiment: Antitubercular activity against Mycobacterium tuberculosis H37Rv assessed as inhibition of bacterial growth incubated for 7 days by REMA method; format: functional
Mycobacterium marinum [2] = conditions: ATCC BAA-535, time 3.0 weeks
[3] = Cytotoxicity against human THP-1 cells assessed as reduction in cell viability measured after 72 hrs by MTT assay; format: toxicity, cell-based
In short: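 THP-1 monocytes were differentiated to macrophages with PMA 100 ng/mL for 72 h. They were then exposed to compounds at 1, 10, 50 and 100 μM for 72 h, each tested twice. MTT at 1 mg/mL in RPMI with 5% FBS was added for 2 h at 37 °C; formazan was dissolved in DMSO and read at 570 nm. Viability is given as % of control; IC50 from non-linear regression.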

[4] = tested on: Mycobacteroides abscessus; experiment: Antitubercular activity against Mycobacterium abscessus Bamboo assessed as inhibition of bacterial growth upto 100 uM measured after 3 days by broth microdilution method; format: functional, organism-based; conditions: time 3.0 day
In short: (§1)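 Twofold serial dilutions inoculated at OD600 0.05; incubated at 37 °C, shaking at 110 rpm, for 3 days (M. abscessus Bamboo) or 4 days (M. avium 11). […] Clarithromycin positive control; data representative of two independent replicates.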

Mycobacterium avium [5] = experiment: Antitubercular activity against Mycobacterium avium 11 assessed as inhibition of bacterial growth upto 100 uM measured after 4 days by broth microdilution method; format: functional, organism-based; conditions: time 4.0 day; in short: as §1
Mycobacterium marinum [6] = experiment: Antitubercular activity against Mycobacterium marinum ATCC BAA-535 assessed as inhibition of bacterial growth measured after 3 weeks by broth microdilution method; format: functional; conditions: ATCC BAA-535, 504 h
[7] = Half life in human liver microsomes at 1 uM preincubated with NADP+ for 5 mins prior to compound addition by HPLC-MRM-MS analysis; format: ADME, Microsome
In short: (§2)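 Pooled HLM at 1 mg/mL protein in 100 mM PBS pH 7.4 with an NADPH-regenerating mix: G6P 10 mM, NADP+ 2 mM, MgCl2 5 mM, G6PDH 1.5 U/mL (stock concentrations). Pre-incubated 5 min at 37 °C, then compound added to 1 μM final (1% DMSO).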

Mycobacterium avium [8] = experiment: Antitubercular activity against Mycobacterium avium 11 assessed as inhibition of bacterial growth at 100 uM measured after 4 days by broth microdilution method; format: functional; conditions: Mycobacterium avium, 11, 96 h, time 4 day
[9] = tested on: Mycobacteroides abscessus; experiment: Antitubercular activity against Mycobacterium abscessus Bamboo assessed as inhibition of bacterial growth at 100 uM measured after 3 days by broth microdilution method; format: functional; conditions: 72 h, time 3 day; in short: as §1
[10] = Metabolic stability of the compound in human liver microsomes assessed as parent residual fraction at 1 uM preincubated with NADP+ for 5 mins prior to compound addition by HPCLC-MRM-MS analysis; format: ADME, Microsome; conditions: read-out: Stability; in short: as §2
[11] = Mycobacterium tuberculosis, H37Rv, 168 h, time 7 day, read-out: MIC90

| SMILES | MIC90 [1, 11] [µg/mL] | IC50 at 72 h [3] [µg/mL] | also measured |
| --- | --- | --- | --- |
| O=C(Nc1ccccn1)c1cc(-c2csc(Nc3ccc(CO)cc3)n2)on1 | > 20 | – | – |
| O=C(Nc1ccccn1)c1cc(-c2csc(Nc3cc(F)cc(F)c3)n2)on1 | > 20 | – | – |
| O=C(Nc1cccc(F)c1)c1cc(C(=O)Nc2nc3ccccc3s2)on1 | – | – | MIC90 ([1]; time 7.0 day): inactive; MIC90 (Mycobacterium marinum [2]): inactive |
| Cc1cc(C)cc(Nc2nc(-c3cc(C(=O)Nc4ccccc4)no3)cs2)c1 | 1 (≈ 2.56 µM) | 70.9 (≈ 182 µM) | Activity [4]: inactive; Activity (Mycobacterium avium [5]): inactive |
| Cc1ccc(Nc2nc(-c3cc(C(=O)Nc4ccccc4F)no3)cs2)cc1 | 1 (≈ 2.54 µM) | 33.9 (≈ 85.9 µM) | – |
| Cc1ccc(Nc2nc(-c3cc(C(=O)Nc4cccc(C)n4)no3)cs2)cc1 | – | 66.8 (≈ 171 µM) | MIC90 (Mycobacterium marinum [6]): 1 µg/mL (≈ 2.55 µM) |
| Cc1ccc(Nc2nc(-c3cc(C(=O)Nc4ccc(C)cc4Cl)no3)cs2)cc1 | > 20 | – | – |
| Cc1ccc(Nc2nc(-c3cc(C(=O)Nc4cc(C)cc(C)c4)no3)cs2)cc1 | > 20 | – | – |
| Cc1ccc(Nc2nc(-c3cc(C(=O)Nc4ccccc4C)no3)cs2)cc1 | 1 (≈ 2.56 µM) | 63.7 (≈ 163 µM) | Activity [4]: inactive; Activity (Mycobacterium avium [5]): inactive |
| Cc1ccc2nc(NC(=O)c3cc(C(=O)Nc4ccc(O)cc4)no3)sc2c1 | – | – | MIC90 ([1]; time 7.0 day): inactive; MIC90 (Mycobacterium marinum [2]): inactive |
| O=C(Nc1ccccc1)c1cc(-c2csc(Nc3ccc(CO)cc3)n2)on1 | > 20 | – | – |
| O=C(Nc1ccccc1)c1cc(-c2csc(Nc3cc(F)cc(F)c3)n2)on1 | > 20 | – | – |
| O=C(Nc1ccccc1)c1cc(-c2csc(Nc3ccc(Cl)cc3)n2)on1 | 1.25 (≈ 3.15 µM) | > 100 | MIC90 (Mycobacterium marinum [6]): 2 µg/mL (≈ 5.04 µM); t1/2 [7]: 59 min |
| Cc1cccc(NC(=O)c2cc(C(=O)Nc3nc4ccccc4s3)on2)c1 | – | – | MIC90 ([1]; time 7.0 day): inactive; MIC90 (Mycobacterium marinum [2]): inactive |
| O=C(Nc1ccccc1)c1cc(-c2csc(Nc3ccccc3)n2)on1 | 1.25 (≈ 3.45 µM) | 11.9 (≈ 32.8 µM) | inhibition at 100 µM (Mycobacterium avium [8]): 50%; t1/2 [7]: 43 min; inhibition at 100 µM [9]: 50% |
| O=C(Nc1ccccc1)c1cc(-c2csc(Nc3ccc(C(F)(F)F)cc3)n2)on1 | > 20 | – | remaining at 1 µM [10]: 71% |

| SMILES | MIC90 [1, 11] [µg/mL] | IC50 at 72 h [3] [µg/mL] | also measured |
| --- | --- | --- | --- |
| Cc1cccc(NC(=O)c2cc(C(=O)Nc3nc4ccc(C)cc4s3)on2)c1 | – | – | MIC90 ([1]; time 7.0 day): inactive; MIC90 (Mycobacterium marinum [2]): inactive |
| O=C(Nc1ccccc1)c1cc(C(=O)Nc2nc3ccccc3s2)on1 | – | – | MIC90 ([1]; time 7.0 day): inactive; MIC90 (Mycobacterium marinum [2]): inactive |
| Cc1ccc(Nc2nc(-c3cc(C(=O)Nc4ccccn4)no3)co2)cc1 | 2.5 (≈ 6.92 µM) | 70.9 (≈ 196 µM) | – |
| COc1ccc2sc(NC(=O)c3cc(C(=O)Nc4cccc(C)c4)no3)nc2c1 | – | – | MIC90 ([1]; time 7.0 day): inactive; MIC90 (Mycobacterium marinum [2]): inactive |
| Cc1ccc(Nc2nc(-c3cc(C(=O)Nc4ccccc4O)no3)cs2)cc1 | 0.5 (≈ 1.27 µM) | 53.1 (≈ 135 µM) | – |
| Cc1ccc(Nc2nc(-c3cc(C(=O)Nc4cccnc4)no3)cs2)cc1 | 10 (≈ 26.5 µM) | – | – |
| Cc1ccc(Nc2nc(-c3cc(C(=O)Nc4ccncc4)no3)cs2)cc1 | 1 (≈ 2.65 µM) | 29.9 (≈ 79.2 µM) | Activity [4]: inactive; Activity (Mycobacterium avium [5]): inactive |
| CCOc1cccc(NC(=O)c2cc(-c3csc(Nc4ccc(C)cc4)n3)on2)c1 | > 20 | – | – |
| O=C(Nc1ccccn1)c1cc(-c2csc(Nc3ccc(C(F)(F)F)cc3)n2)on1 | > 20 | – | remaining at 1 µM [10]: 85% |
| Cc1ccc(Nc2nc(-c3cc(C(=O)Nc4nccs4)no3)cs2)cc1 | > 40 | – | – |
| Cc1ccc(Nc2nc(-c3cc(C(=O)Nc4ccccn4)no3)cs2)c(O)c1 | > 20 | – | – |
| Cc1ccc(Nc2nc(-c3cc(C(=O)Nc4ccnnc4)no3)cs2)cc1 | > 20 | – | – |
| Nc1nc(-c2cc(C(=O)Nc3ccccn3)no2)cs1 | > 20 | – | remaining at 1 µM [10]: 96% |
| Cc1ccc(Nc2nc(-c3cc(C(=O)Nc4ccc(O)cc4)no3)cs2)cc1O | 5 (≈ 12.2 µM) | – | t1/2 [7]: 19 min |
| Cc1ccc(Nc2nc(-c3cc(C(=O)Nc4ccccc4)no3)co2)cc1 | 1 (≈ 2.77 µM) | > 100 | Activity [4]: inactive; Activity (Mycobacterium avium [5]): inactive |
| O=C(Nc1cccc(O)c1)c1cc(C(=O)Nc2nc3ccccc3s2)on1 | – | – | MIC90 ([1]; time 7.0 day): inactive; MIC90 (Mycobacterium marinum [2]): inactive |
